Laboratory results as given in ChEMBL document CHEMBL1165858, “Synthesis and biological evaluation of beta-chloro vinyl chalcones as inhibitors of TNF-alpha and IL-6 with antimicrobial activity” (Eur J Med Chem, 2010).
Values after ≈ are worked out from the molar mass of the structure shown. Active and inactive are the calls of the source. No cut-off for these calls is given here.

Columns and labels:
[1] = Cytotoxicity against […] at 10 uM; format: cell-based
Bacillus subtilis = assay: Antibacterial activity against Bacillus subtilis NCIM 2546 after 24 hrs by disc diffusion method; format: functional; conditions: for MIC: Bacillus subtilis, NCIM 2546, 24 h
How it was run: (§1)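 Paper disc diffusion (6.25 mm Whatman no.1 discs, dry-heat sterilized at 140 °C for 1 h) loaded with compounds at different concentrations in DMSO. Discs were placed in triplicate on nutrient agar seeded with fresh bacterial culture and incubated at 37 °C for 24 h, with solvent and growth controls. Zones of inhibition (mm) and MIC, the concentration completely inhibiting growth, were recorded.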

Penicillium chrysogenum = assay: Antibacterial activity against Penicillium chrysogenum NCIM 707 after 72 hrs by disc diffusion method; format: functional; conditions: for MIC: Penicillium chrysogenum, NCIM 707, 72 h
How it was run: (§2)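 Agar disc diffusion against fungi. Fungi were maintained on potato dextrose agar at (25 ± 2) °C for five days before use. Compounds were dissolved in DMSO (10 mg/mL initial solutions) and loaded on discs placed on freshly seeded plates alongside a solvent control disc. Plates were held at 4 °C for 24 h for diffusion, then incubated at 37 ± 5 °C for 72 h. Zones of inhibition (mm) and MICs were recorded.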

Trichoderma viride = assay: Antibacterial activity against Trichoderma viride TT after 72 hrs by disc diffusion method; format: functional; conditions: for MIC: Trichoderma viride, TT, 72 h; how it was run: as §2
Staphylococcus aureus = assay: Antibacterial activity against Staphylococcus aureus NCIM 2120 after 24 hrs by disc diffusion method; format: functional; conditions: for MIC: Staphylococcus aureus, NCIM 2120, 24 h; how it was run: as §1
Klebsiella pneumoniae = assay: Antibacterial activity against Klebsiella pneumoniae NCIM 5082 after 24 hrs by disc diffusion method; format: functional; conditions: for MIC: Klebsiella pneumoniae, NCIM 5082, 24 h; how it was run: as §1
Proteus vulgaris = assay: Antibacterial activity against Proteus vulgaris NCIM 2813 after 24 hrs by disc diffusion method; format: functional; conditions: for MIC: Proteus vulgaris, NCIM 2813, 24 h; how it was run: as §1
Escherichia coli = assay: Antibacterial activity against Escherichia coli NCIM 2065 after 24 hrs by disc diffusion method; format: functional; conditions: for MIC: Escherichia coli, NCIM 2065, 24 h; how it was run: as §1
Candida albicans [2] = assay: Antibacterial activity against Candida albicans NCIM 3100 after 72 hrs by disc diffusion method; format: functional; conditions: for MIC: Candida albicans, NCIM 3100, 72 h; how it was run: as §2
THP-1 [3] = assay: Antiinflammatory activity in human THP1 cells assessed as inhibition of LPS-induced TNFalpha secretion at 10 uM treated 30 mins before LPS challenge measured after 24 hrs by ELISA relative to control; format: functional
How it was run: (§3)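 THP-1 cells were grown in RPMI 1640 with 10% FBS and penicillin/streptomycin, then differentiated with PMA. Compound or vehicle (0.5% DMSO) was added for 30 min at 37 °C, followed by LPS (E. coli 0127:B8, final 1 µg/mL). After 24 h at 37 °C in 5% CO2, TNF-α and IL-6 in the supernatants were quantified by ELISA. Values are the mean of n = 2.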

Aspergillus fumigatus = assay: Antibacterial activity against Aspergillus fumigatus NCIM 902 after 72 hrs by disc diffusion method; format: functional; conditions: for MIC: Aspergillus fumigatus, NCIM 902, 72 h; how it was run: as §2
Aspergillus niger = assay: Antibacterial activity against Aspergillus niger NCIM 545 after 72 hrs by disc diffusion method; format: functional; conditions: for MIC: Aspergillus niger, NCIM 545, 72 h; how it was run: as §2
THP-1 [4] = assay: Antiinflammatory activity in human THP1 cells assessed as inhibition of LPS-induced IL-6 secretion at 10 uM treated 30 mins before LPS challenge measured after 24 hrs by ELISA relative to control; format: functional; how it was run: as §3
Candida albicans [5] = assay: Antibacterial activity against Candida albicans NCIM 3100 at > 100 […] after 72 hrs by disc diffusion method; format: functional, organism-based

GENTAMICIN [listing 1 of 2 here]
Activity [1]: Non-toxic

COc1cc(O)c(C(=O)/C=C/C=C(\Cl)c2ccc(Cl)cc2)c(OC)c1
inhibition zone (IZ) (Bacillus subtilis): 20 mm | MIC (Bacillus subtilis): 25 µg/mL (≈ 65.9 µM) | Activity [1]: Non-toxic | inhibition zone (IZ) (Penicillium chrysogenum): 12 mm | inhibition zone (IZ) (Trichoderma viride): 15 mm | MIC (Trichoderma viride): 50 µg/mL (≈ 132 µM) | inhibition zone (IZ) (Staphylococcus aureus): 18 mm | MIC (Staphylococcus aureus): 25 µg/mL (≈ 65.9 µM) | inhibition zone (IZ) (Klebsiella pneumoniae): 18 mm | MIC (Klebsiella pneumoniae): 25 µg/mL (≈ 65.9 µM) | inhibition zone (IZ) (Proteus vulgaris): 15 mm | MIC (Proteus vulgaris): 50 µg/mL (≈ 132 µM) | inhibition zone (IZ) (Escherichia coli): 15 mm | MIC (Escherichia coli): 50 µg/mL (≈ 132 µM) | inhibition zone (IZ) (Candida albicans [2]): 12 mm | inhibition at 10 µM (THP-1 [3]): 13% | inhibition zone (IZ) (Aspergillus fumigatus): 17 mm | MIC (Aspergillus fumigatus): 25 µg/mL (≈ 65.9 µM) | inhibition zone (IZ) (Aspergillus niger): 16 mm | MIC (Aspergillus niger): 50 µg/mL (≈ 132 µM) | inhibition at 10 µM (THP-1 [4]): 74%

GENTAMICIN [listing 2 of 2 here]
inhibition zone (IZ) (Bacillus subtilis): 24 mm | inhibition zone (IZ) (Klebsiella pneumoniae): 22 mm | inhibition zone (IZ) (Proteus vulgaris): 18 mm

CC1(C)S[C@@H]2[C@H](NC(=O)Cc3ccccc3)C(=O)N2[C@H]1C(=O)O [PENICILLIN G]
inhibition zone (IZ) (Bacillus subtilis): 22 mm | MIC (Bacillus subtilis): 25 µg/mL (≈ 74.8 µM) | Activity [1]: Non-toxic | inhibition zone (IZ) (Staphylococcus aureus): 20 mm | MIC (Staphylococcus aureus): 25 µg/mL (≈ 74.8 µM) | inhibition zone (IZ) (Klebsiella pneumoniae): 21 mm | MIC (Klebsiella pneumoniae): 25 µg/mL (≈ 74.8 µM) | inhibition zone (IZ) (Proteus vulgaris): 22 mm | MIC (Proteus vulgaris): 25 µg/mL (≈ 74.8 µM) | inhibition zone (IZ) (Escherichia coli): 18 mm | MIC (Escherichia coli): 25 µg/mL (≈ 74.8 µM)

C[C@@H]1C[C@H]2[C@@H]3CCC4=CC(=O)C=C[C@]4(C)[C@@]3(F)[C@@H](O)C[C@]2(C)[C@@]1(O)C(=O)CO [DEXAMETHASONE]
Activity [1]: Non-toxic | inhibition at 10 µM (THP-1 [3]): 69% | inhibition at 10 µM (THP-1 [4]): 90%

COc1cc(O)c(C(=O)/C=C/C=C(\Cl)c2ccc(Cl)cc2Cl)c(OC)c1
inhibition zone (IZ) (Bacillus subtilis): 17 mm | MIC (Bacillus subtilis): 50 µg/mL (≈ 121 µM) | Activity [1]: Non-toxic | inhibition zone (IZ) (Penicillium chrysogenum): 17 mm | MIC (Penicillium chrysogenum): 25 µg/mL (≈ 60.4 µM) | inhibition zone (IZ) (Trichoderma viride): 18 mm | MIC (Trichoderma viride): 25 µg/mL (≈ 60.4 µM) | inhibition zone (IZ) (Staphylococcus aureus): 19 mm | MIC (Staphylococcus aureus): 25 µg/mL (≈ 60.4 µM) | inhibition zone (IZ) (Klebsiella pneumoniae): 15 mm | MIC (Klebsiella pneumoniae): 50 µg/mL (≈ 121 µM) | inhibition zone (IZ) (Proteus vulgaris): 19 mm | MIC (Proteus vulgaris): 25 µg/mL (≈ 60.4 µM) | inhibition zone (IZ) (Escherichia coli): 14 mm | MIC (Escherichia coli): 50 µg/mL (≈ 121 µM) | inhibition zone (IZ) (Candida albicans [2]): 10 mm | inhibition at 10 µM (THP-1 [3]): 0% | inhibition zone (IZ) (Aspergillus fumigatus): 17 mm | MIC (Aspergillus fumigatus): 50 µg/mL (≈ 121 µM) | inhibition zone (IZ) (Aspergillus niger): 10 mm | inhibition at 10 µM (THP-1 [4]): 67%

COc1cccc(/C(Cl)=C/C=C/C(=O)c2c(O)cc(OC)cc2OC)c1
Activity [1]: Non-toxic | inhibition zone (IZ) (Penicillium chrysogenum): 17 mm | MIC (Penicillium chrysogenum): 25 µg/mL (≈ 66.7 µM) | inhibition zone (IZ) (Trichoderma viride): 16 mm | MIC (Trichoderma viride): 50 µg/mL (≈ 133 µM) | inhibition zone (IZ) (Staphylococcus aureus): 15 mm | MIC (Staphylococcus aureus): 50 µg/mL (≈ 133 µM) | inhibition zone (IZ) (Klebsiella pneumoniae): 14 mm | MIC (Klebsiella pneumoniae): 50 µg/mL (≈ 133 µM) | inhibition zone (IZ) (Escherichia coli): 10 mm | inhibition zone (IZ) (Candida albicans [2]): 13 mm | inhibition at 10 µM (THP-1 [3]): 11% | inhibition zone (IZ) (Aspergillus fumigatus): 16 mm | MIC (Aspergillus fumigatus): 50 µg/mL (≈ 133 µM) | inhibition zone (IZ) (Aspergillus niger): 16 mm | MIC (Aspergillus niger): 50 µg/mL (≈ 133 µM) | inhibition at 10 µM (THP-1 [4]): 39%

COc1cc(O)c(C(=O)/C=C/C=C(\Cl)c2ccccc2Cl)c(OC)c1
inhibition zone (IZ) (Bacillus subtilis): 16 mm | MIC (Bacillus subtilis): 50 µg/mL (≈ 132 µM) | Activity [1]: Non-toxic | inhibition zone (IZ) (Penicillium chrysogenum): 16 mm | MIC (Penicillium chrysogenum): 50 µg/mL (≈ 132 µM) | inhibition zone (IZ) (Trichoderma viride): 14 mm | MIC (Trichoderma viride): 50 µg/mL (≈ 132 µM) | MIC (Candida albicans [5]): inactive | inhibition zone (IZ) (Staphylococcus aureus): 16 mm | MIC (Staphylococcus aureus): 50 µg/mL (≈ 132 µM) | inhibition zone (IZ) (Klebsiella pneumoniae): 18 mm | MIC (Klebsiella pneumoniae): 25 µg/mL (≈ 65.9 µM) | inhibition zone (IZ) (Proteus vulgaris): 20 mm | MIC (Proteus vulgaris): 25 µg/mL (≈ 65.9 µM) | inhibition zone (IZ) (Escherichia coli): 14 mm | MIC (Escherichia coli): 50 µg/mL (≈ 132 µM) | inhibition at 10 µM (THP-1 [3]): 17% | inhibition zone (IZ) (Aspergillus fumigatus): 14 mm | MIC (Aspergillus fumigatus): 50 µg/mL (≈ 132 µM) | inhibition zone (IZ) (Aspergillus niger): 16 mm | MIC (Aspergillus niger): 50 µg/mL (≈ 132 µM) | inhibition at 10 µM (THP-1 [4]): 43%

COc1cc(O)c(C(=O)/C=C/C=C(\Cl)c2ccc(Br)cc2)c(OC)c1
inhibition zone (IZ) (Bacillus subtilis): 18 mm | MIC (Bacillus subtilis): 25 µg/mL (≈ 59 µM) | Activity [1]: Non-toxic | inhibition zone (IZ) (Penicillium chrysogenum): 18 mm | MIC (Penicillium chrysogenum): 25 µg/mL (≈ 59 µM) | inhibition zone (IZ) (Trichoderma viride): 18 mm | MIC (Trichoderma viride): 25 µg/mL (≈ 59 µM) | inhibition zone (IZ) (Staphylococcus aureus): 14 mm | MIC (Staphylococcus aureus): 50 µg/mL (≈ 118 µM) | inhibition zone (IZ) (Klebsiella pneumoniae): 20 mm | MIC (Klebsiella pneumoniae): 25 µg/mL (≈ 59 µM) | inhibition zone (IZ) (Proteus vulgaris): 12 mm | inhibition zone (IZ) (Escherichia coli): 15 mm | MIC (Escherichia coli): 50 µg/mL (≈ 118 µM) | inhibition zone (IZ) (Candida albicans [2]): 14 mm | MIC (Candida albicans [2]): 25 µg/mL (≈ 59 µM) | inhibition at 10 µM (THP-1 [3]): 8% | inhibition zone (IZ) (Aspergillus fumigatus): 20 mm | MIC (Aspergillus fumigatus): 25 µg/mL (≈ 59 µM) | inhibition zone (IZ) (Aspergillus niger): 14 mm | MIC (Aspergillus niger): 50 µg/mL (≈ 118 µM) | inhibition at 10 µM (THP-1 [4]): 58%

COc1cc(O)c(C(=O)/C=C/C=C(\Cl)c2ccc(F)cc2)c(OC)c1
inhibition zone (IZ) (Bacillus subtilis): 22 mm | MIC (Bacillus subtilis): 25 µg/mL (≈ 68.9 µM) | Activity [1]: Non-toxic | inhibition zone (IZ) (Penicillium chrysogenum): 14 mm | MIC (Penicillium chrysogenum): 50 µg/mL (≈ 138 µM) | inhibition zone (IZ) (Trichoderma viride): 16 mm | MIC (Trichoderma viride): 50 µg/mL (≈ 138 µM) | inhibition zone (IZ) (Staphylococcus aureus): 14 mm | MIC (Staphylococcus aureus): 50 µg/mL (≈ 138 µM) | inhibition zone (IZ) (Klebsiella pneumoniae): 14 mm | MIC (Klebsiella pneumoniae): 50 µg/mL (≈ 138 µM) | inhibition zone (IZ) (Proteus vulgaris): 18 mm | MIC (Proteus vulgaris): 25 µg/mL (≈ 68.9 µM) | inhibition zone (IZ) (Escherichia coli): 16 mm | MIC (Escherichia coli): 50 µg/mL (≈ 138 µM) | inhibition zone (IZ) (Candida albicans [2]): 10 mm | inhibition at 10 µM (THP-1 [3]): 16% | inhibition zone (IZ) (Aspergillus fumigatus): 14 mm | MIC (Aspergillus fumigatus): 50 µg/mL (≈ 138 µM) | inhibition zone (IZ) (Aspergillus niger): 17 mm | MIC (Aspergillus niger): 25 µg/mL (≈ 68.9 µM) | inhibition at 10 µM (THP-1 [4]): 83%

OC(Cn1cncn1)(Cn1cncn1)c1ccc(F)cc1F [FLUCONAZOLE]
inhibition zone (IZ) (Penicillium chrysogenum): 22 mm | MIC (Penicillium chrysogenum): 25 µg/mL (≈ 81.6 µM) | inhibition zone (IZ) (Trichoderma viride): 22 mm | MIC (Trichoderma viride): 25 µg/mL (≈ 81.6 µM) | inhibition zone (IZ) (Candida albicans [2]): 18 mm | MIC (Candida albicans [2]): 25 µg/mL (≈ 81.6 µM) | inhibition zone (IZ) (Aspergillus fumigatus): 20 mm | MIC (Aspergillus fumigatus): 25 µg/mL (≈ 81.6 µM) | inhibition zone (IZ) (Aspergillus niger): 20 mm | MIC (Aspergillus niger): 25 µg/mL (≈ 81.6 µM)
